This note sets out measurements from ChEMBL document CHEMBL1781975, “Synthesis, crystal structure and antimicrobial activity of deoxybenzoin derivatives from genistein” (2008).

One assay deals with Bacillus subtilis. Nature of the assay: Antibacterial activity against Bacillus subtilis after 24 hrs by MTT assay. The assay is classed as functional. The method in brief:
(§1)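 Broth microdilution MIC in Mueller-Hinton medium, compounds from a 50 mg/ml DMSO stock serially diluted in the wells. Inoculum approx. 10⁵ cfu/ml, incubated 37 °C for 24 h. MIC read visually. PBS (pH 7.4) with 2 mg/ml MTT then added, 12 h further incubation at room temperature, OD at 550 nm.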

For a further assay, the system named is Escherichia coli. Nature of the assay: Antibacterial activity against Escherichia coli after 24 hrs by MTT assay. The assay is classed as functional. The method in brief:
as §1

The subject of a further assay is Pseudomonas fluorescens. Nature of the assay: Antibacterial activity against Pseudomonas fluorescens after 24 hrs by MTT assay. The assay is classed as functional. The method in brief:
as §1

A further assay deals with Staphylococcus aureus. Nature of the assay: Antibacterial activity against Staphylococcus aureus after 24 hrs by MTT assay. The assay is classed as functional. The method in brief: as §1
The test system of a further assay is Aspergillus niger. Nature of the assay: Antifungal activity against Aspergillus niger after 48 hrs by MTT assay. The assay is classed as functional, organism-based. Summed up:
(§2)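 Fungi tested by microdilution in RPMI-1640 buffered with 0.165 mol/L MOPS to pH 7.0. Compounds from a 50 mg/ml DMSO stock serially diluted. Inoculum approx. 10⁵ cfu/ml, 37 °C for 48 h. MIC scored visually, then MTT (2 mg/ml in PBS) added, 12 h at room temperature, absorbance 550 nm.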

The next assay has as its system Candida albicans. Nature of the assay: Antifungal activity against Candida albicans after 48 hrs by MTT assay. The assay is classed as functional, organism-based. Summed up: as §2
(In general: Formazan colour is commonly taken as a measure of viable cells.)

The subject of a further assay is Trichophyton rubrum. Nature of the assay: Antifungal activity against Trichophyton rubrum after 48 hrs by MTT assay. The assay is classed as functional, organism-based. Summed up: as §2

Structures are written as SMILES. In brackets after ≈: the same amount, converted by molar mass. Activity calls are given as the source filed them. Some results are limits rather than exact numbers.

A word on the MIC: it is the smallest concentration in the dilution series that meets the test's criterion for growth inhibition. As to `O=C(O)COc1ccc(CC(=O)c2c(O)cc(OCC(=O)O)cc2OCC(=O)O)cc1`, the minimal inhibitory concentration (MIC) in the assay with Bacillus subtilis was 45.5 µg/mL (≈ 105 µM); in the assay on Escherichia coli it was 48.5 µg/mL (≈ 112 µM); against Pseudomonas fluorescens it was > 50 µg/mL; against Staphylococcus aureus it was > 50 µg/mL. The MIC entry with Aspergillus niger, in the assay with Candida albicans and with Trichophyton rubrum was “inactive” each time.
Regarding `O=C(Cc1ccc(O)cc1)c1c(O)cc(O)cc1O`, the MIC against Bacillus subtilis was 40.5 µg/mL (≈ 156 µM); with Escherichia coli it was 42.5 µg/mL (≈ 163 µM); against Pseudomonas fluorescens it was > 50 µg/mL; against Staphylococcus aureus, > 50 µg/mL. For the same molecule, the MIC result with Aspergillus niger, in the assay with Candida albicans and in the assay with Trichophyton rubrum was “inactive” in each case.
Regarding `NC[C@H]1O[C@H](O[C@H]2[C@H](O)[C@@H](O[C@H]3O[C@H](CO)[C@@H](O)[C@H](N)[C@H]3O)[C@H](N)C[C@@H]2N)[C@H](O)[C@@H](O)[C@@H]1O` [KANAMYCIN], the minimal inhibitory concentration (MIC) turned out to be 1 µg/mL (≈ 2.06 µM) against Bacillus subtilis, 0.45 µg/mL (≈ 0.929 µM) with Escherichia coli, 3.9 µg/mL (≈ 8.05 µM) against Pseudomonas fluorescens and 1 µg/mL (≈ 2.06 µM) against Staphylococcus aureus.
Consider `O=c1c(-c2ccc(O)cc2)coc2cc(O)cc(O)c12` [GENISTEIN], for which the MIC with Bacillus subtilis, with Escherichia coli, in the assay on Pseudomonas fluorescens and against Staphylococcus aureus was > 50 µg/mL each time. In addition, the MIC entry with Aspergillus niger, in the assay on Candida albicans and with Trichophyton rubrum was “inactive” throughout.
For the molecule `O=C(Cc1ccc(OCCCBr)cc1)c1c(O)cc(OCCCBr)cc1OCCCBr`, the minimum inhibitory concentration (MIC) in the assay on Bacillus subtilis was 25 µg/mL (≈ 40.1 µM); with Escherichia coli, 25 µg/mL (≈ 40.1 µM); against Pseudomonas fluorescens, > 50 µg/mL; against Staphylococcus aureus, > 50 µg/mL. For the same molecule, the MIC entry in the assay with Aspergillus niger, in the assay with Candida albicans and with Trichophyton rubrum was “inactive” throughout.
Turning to `O=C(Cc1ccc(OCCCBr)cc1)c1c(OCCCBr)cc(OCCCBr)c(Cc2c(OCCCBr)cc(OCCCBr)c(C(=O)Cc3ccc(OCCCBr)cc3)c2O)c1O`, the MIC in the assay with Bacillus subtilis is 6.25 µg/mL (≈ 4.97 µM); in the assay with Escherichia coli it was 17.5 µg/mL (≈ 13.9 µM); in the assay on Pseudomonas fluorescens it was > 50 µg/mL; in the assay with Staphylococcus aureus, > 50 µg/mL. Moreover, the MIC entry in the assay with Aspergillus niger, in the assay with Candida albicans and in the assay on Trichophyton rubrum was “inactive” in each case.
Take `COc1ccc(CC(=O)c2c(O)cc(OC)cc2OC)cc1`: the minimal inhibitory concentration (MIC) against Bacillus subtilis, in the assay on Escherichia coli, against Pseudomonas fluorescens and against Staphylococcus aureus was > 50 µg/mL in each case. The MIC result in the assay on Aspergillus niger, in the assay on Candida albicans and with Trichophyton rubrum was “inactive” in each case.
`CC(=O)N1CCN(c2ccc(OCC3COC(Cn4ccnc4)(c4ccc(Cl)cc4Cl)O3)cc2)CC1` (stereo not given) [KETOCONAZOLE]: the MIC in the assay on Bacillus subtilis, against Escherichia coli, in the assay with Pseudomonas fluorescens and against Staphylococcus aureus was > 50 µg/mL in each case.
On to `COc1ccc(CC(=O)c2c(OC)cc(OC)c(Cc3c(OC)cc(OC)c(C(=O)Cc4ccc(OC)cc4)c3O)c2O)cc1`, for which the MIC with Bacillus subtilis was 31.5 µg/mL (≈ 51.1 µM); against Escherichia coli it was 38.5 µg/mL (≈ 62.4 µM); with Pseudomonas fluorescens it was > 50 µg/mL; in the assay on Staphylococcus aureus, > 50 µg/mL. For the same molecule, the MIC entry in the assay with Aspergillus niger, in the assay with Candida albicans and in the assay with Trichophyton rubrum was “inactive” throughout.
Consider `O=C(O)COc1ccc(CC(=O)c2c(OCC(=O)O)cc(OCC(=O)O)c(Cc3c(OCC(=O)O)cc(OCC(=O)O)c(C(=O)Cc4ccc(OCC(=O)O)cc4)c3O)c2O)cc1`, for which the MIC in the assay with Bacillus subtilis is 12.5 µg/mL (≈ 14.2 µM); against Escherichia coli it was 25 µg/mL (≈ 28.4 µM); against Pseudomonas fluorescens, > 50 µg/mL; against Staphylococcus aureus it was > 50 µg/mL. Further, the MIC result in the assay with Aspergillus niger, in the assay with Candida albicans and in the assay on Trichophyton rubrum was “inactive” each time.
`O=C(Cc1ccc(OCCBr)cc1)c1c(O)cc(OCCBr)cc1OCCBr`: the MIC was 30.5 µg/mL (≈ 52.5 µM) against Bacillus subtilis, 36.5 µg/mL (≈ 62.8 µM) with Escherichia coli, > 50 µg/mL in the assay on Pseudomonas fluorescens and > 50 µg/mL against Staphylococcus aureus. The MIC result with Aspergillus niger, with Candida albicans and in the assay with Trichophyton rubrum was “inactive” throughout.
Turning to `CC1(C)S[C@@H]2[C@H](NC(=O)Cc3ccccc3)C(=O)N2[C@H]1C(=O)O` [PENICILLIN G], the MIC was 7.8 µg/mL (≈ 23.3 µM) in the assay on Bacillus subtilis, > 50 µg/mL in the assay on Escherichia coli, > 50 µg/mL against Pseudomonas fluorescens and 2 µg/mL (≈ 5.98 µM) against Staphylococcus aureus.
